Experimental data from ChEMBL document CHEMBL4402581, “Monohydrazone Based G-Quadruplex Selective Ligands Induce DNA Damage and Genome Instability in Human Cancer Cells” (J Med Chem, 2020).
pIC50: −log10 of the molar value. Activity calls are given as the source filed them. The calls are words filed in the database; no cut-off is given here.

Legend:
[1] = Displacement of Thiazole orange from hairpin duplex DNA incubated for 3 mins by spectrofluorimetry
Summary of the method: (§1)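 Pre-folded DNA (0.25 μM) in K phosphate/KCl buffer was mixed with thiazole orange: 0.50 μM for G4s, 0.75 μM for duplex. Ligand was added stepwise from 0.5 to 10 equiv, with 3 min equilibration at 20 °C after each addition. Excitation 495 nm; emission read at 543 nm. Displacement % = 100 − (F/F0 × 100). DC50 is the concentration giving 50% displacement.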

U2OS [2] = assay: Cytotoxicity against human U2OS cells assessed as reduction in cell viability incubated for 1 hr followed by 48 hrs of recovery in drug free medium by MTT assay; assay type: functional, cell-based
Summary of the method: (§2)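 Cells grown in DMEM with 10% FBS and 1% glutamine at 37 °C, 5% CO2, and seeded 25 × 10^4 per well. Treatment began 24 h after seeding and lasted 1 or 24 h, followed by 48 h in drug-free medium. MTT was added for 1 h at 37 °C, then DMSO solubilization and absorbance at 595 nm. IC50 came from linear regression; two independent experiments, each in triplicate.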

Quadruplex DNA [3] = assay: Binding affinity at FAM/TAMRA-tagged parallel Tel21 G4 quadruplex DNA assessed as melting temperature at 2 uM in presence of 25 fold excess duplex DNA by FRET melting assay (reference value: 55.4 +/- 0.2 degreeC); assay type: nucleic-acid assay
Summary of the method: (§3)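 Dual FAM/TAMRA-labelled oligos (0.2 μM) in 20 mM K phosphate pH 7.0 with 5 mM KCl, annealed 90 °C 5 min, slow-cooled overnight, held 4 °C 24 h. The Tel21 parallel form was annealed at high DNA concentration. Ligand 2 μM. Unlabelled ds12 duplex competitor at 0, 5 or 10 μM final. Tm was read from FRET melting curves.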

U2OS [4] = assay: Induction of genome instability in human U2OS cells assessed as fold increase in micronuclei formation per 100 cells at 10 uM incubated for 24 hrs by immunofluorescence microscopy relative to control; assay type: functional
Summary of the method: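 U2OS cells were treated for 24 h, fixed in 4% paraformaldehyde, permeabilized with 0.5% Triton X-100, and stained with DAPI. Micronuclei were counted per 100 cells.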

Quadruplex DNA [5] = assay: Effect on human Tel23 G4 quadruplex DNA architecture at 10 mol.equiv by circular dichroism spectral analysis; assay type: nucleic-acid assay
Summary of the method: (§4)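 CD spectra of 15 μM G4s or 30 μM hairpin in 20 mM K phosphate pH 7.0 with 5 mM KCl, after annealing. Recorded at 20 °C over 230–360 nm, three scans averaged, buffer baseline subtracted. Ligand was added at 10 mol equiv to the folded DNA from a 10 mM DMSO stock.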

Quadruplex DNA [6] = assay: Stabilization of G4 quadruplex DNA in human U2OS cells assessed as change in size of BG4 foci at 2 uM incubated for 24 hrs by immunofluorescence microscopy; assay type: cell-based
Quadruplex DNA [7] = assay: Displacement of Thiazole orange from parallel Tel23 G4 quadruplex DNA incubated for 3 mins by spectrofluorimetry; assay type: nucleic-acid assay; summary of the method: as §1
Quadruplex DNA [8] = assay: Stabilization of G4 quadruplex DNA in human U2OS cells assessed as colocalization of TRF2/[…] foci at 2 uM incubated for 24 hrs by immunofluorescence microscopy (reference value: 18.4 +/- 2.81%); assay type: cell-based
U2OS [9] = assay: Induction of DNA damage in human U2OS cells assessed as increase in phosphorylated 53BPI foci colocalization with gammaH2AX foci at 10 uM incubated for 4 hrs by immunofluorescence microscopy; assay type: functional, cell-based
Summary of the method: (§5)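 U2OS cells were treated with 10 μM for 4 h, pre-extracted 3 min with CSK buffer containing 0.5% Triton X-100, and fixed in 2% paraformaldehyde. Co-stained 1 h for 53BP1 and γH2AX, with DAPI counterstain. Foci were counted per nucleus and normalized to the untreated mean, across three biological replicates.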

Quadruplex DNA [10] = assay: Stabilization of c-Kit1 G4 quadruplex DNA assessed as change in melting temperature at 10 mol.equiv by circular dichroism melting assay; assay type: nucleic-acid assay
Summary of the method: (§6)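 CD melting from 20 to 100 °C at 1 °C/min, monitored at 264 nm (c-Kit1, c-Kit2, c-Myc, Tel23-p), 287 nm (Tel23-h) or 280 nm (hairpin). Ligand was at 10 mol equiv with folded DNA (15 μM G4, 30 μM hairpin). ΔTm is Tm with ligand minus Tm without, from curve fits, averaged over triplicates.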

Quadruplex DNA [11] = assay: Binding affinity at FAM/TAMRA-tagged c-Kit2 G4 quadruplex DNA assessed as melting temperature at 2 uM in presence of 25 fold excess duplex DNA by FRET melting assay (reference value: 69.7 +/- 0.3 degreeC); assay type: nucleic-acid assay; summary of the method: as §3
Quadruplex DNA [12] = assay: Binding affinity at FAM/TAMRA-tagged c-Kit2 G4 quadruplex DNA assessed as melting temperature at 2 uM in presence of 50 fold excess duplex DNA by FRET melting assay (reference value: 69.7 +/- 0.3 degreeC); assay type: nucleic-acid assay; summary of the method: as §3
Quadruplex DNA [13] = assay: Displacement of Thiazole orange from parallel Tel23 G4 quadruplex DNA incubated for 3 mins by spectrofluorimetry relative to control; assay type: nucleic-acid assay; summary of the method: as §1
U2OS [14] = assay: Induction of DNA:RNA hybrid formation in human U2OS cells assessed as increase in R loop formation at 10 uM incubated for 60 mins by S9.6 immunofluorescence microscopy; assay type: functional, cell-based
Summary of the method: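 U2OS cells were treated at 10 μM for 5–60 min, 24 h after seeding, then fixed in cold methanol and permeabilized with acetone. Stained with S9.6 antibody and anti-nucleolin. The nucleolar signal was subtracted from total nuclear S9.6 fluorescence, and values were normalized to the untreated mean; two biological replicates.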

Quadruplex DNA [15] = assay: Stabilization of G4 quadruplex DNA in human U2OS cells assessed as TRF2 foci per cell at 2 uM incubated for 24 hrs by immunofluorescence microscopy (reference value: 15.8 +/- 2.6%); assay type: cell-based
Quadruplex DNA [16] = assay: Effect on c-Kit1 G4 quadruplex DNA architecture at 10 mol.equiv by circular dichroism spectral analysis; assay type: nucleic-acid assay; summary of the method: as §4
Quadruplex DNA [17] = assay: Binding affinity at FAM/TAMRA-tagged c-Kit2 G4 quadruplex DNA assessed as melting temperature at 2 uM by FRET melting assay (reference value: 69.7 +/- 0.3 degreeC); assay type: nucleic-acid assay; summary of the method: as §3
Quadruplex DNA [18] = assay: Stabilization of parallel Tel23 G4 quadruplex DNA assessed as change in melting temperature at 10 mol.equiv by circular dichroism melting assay; assay type: nucleic-acid assay; summary of the method: as §6
Quadruplex DNA [19] = assay: Effect on parallel Tel23 G4 quadruplex DNA architecture at 10 mol.equiv by circular dichroism spectral analysis; assay type: nucleic-acid assay; summary of the method: as §4
[20] = Stabilization of hairpin-duplex DNA assessed as change in melting temperature at 10 mol.equiv by circular dichroism melting assay; summary of the method: as §6
Quadruplex DNA [21] = assay: Stabilization of G4 quadruplex DNA in human U2OS cells assessed as increase in number of G4 foci at 2 uM incubated for 24 hrs by immunofluorescence microscopy; assay type: cell-based
Quadruplex DNA [22] = assay: Effect on c-Kit2 G4 quadruplex DNA architecture at 10 mol.equiv by circular dichroism spectral analysis; assay type: nucleic-acid assay; summary of the method: as §4
HeLa = assay: Cytotoxicity against human HeLa cells assessed as reduction in cell viability incubated for 24 hrs followed by 48 hrs of recovery in drug free medium by MTT assay; assay type: functional, cell-based; summary of the method: as §2
U2OS [23] = assay: Induction of DNA damage in human U2OS cells assessed as increase in gammaH2AX phosphorylation at S139 at 10 uM incubated for 4 hrs by immunofluorescence microscopy; assay type: functional, cell-based; summary of the method: as §5
Quadruplex DNA [24] = assay: Displacement of Thiazole orange from c-Kit2 G4 quadruplex DNA incubated for 3 mins by spectrofluorimetry relative to control; assay type: nucleic-acid assay; summary of the method: as §1

CC(C)(C)c1cc(/C=N/NC(=N)N)c(O)c(/C=C2/C(=O)Nc3c2ccc2ccccc32)c1.Cl
DC50 [1]: 8.57 µM
pIC50 (U2OS [2]): 4.90
Tm (Quadruplex DNA [3]): 67.7 °C
fold change (FC) (U2OS [4]): 3
Activity (Quadruplex DNA [5]): inactive
Activity (Quadruplex DNA [6]): inactive
DC50 (Quadruplex DNA [7]): 0.48 µM
Activity (Quadruplex DNA [8]): 16.4%
Activity (U2OS [9]): Active
Activity (Quadruplex DNA [10]): Active
Tm (Quadruplex DNA [11]): 76.4 °C
Tm (Quadruplex DNA [12]): 76.5 °C
inhibition (Quadruplex DNA [13]): 80%
Activity (U2OS [14]): Active
Activity (Quadruplex DNA [15]): 15%
Activity (Quadruplex DNA [16]): inactive
Tm (Quadruplex DNA [17]): 77.9 °C
Activity (Quadruplex DNA [18]): Active
Activity (Quadruplex DNA [19]): inactive
Activity [20]: Active
Activity (Quadruplex DNA [21]): Active
Activity (Quadruplex DNA [22]): inactive
pIC50 (HeLa): 6.12
Activity (U2OS [23]): Active
inhibition (Quadruplex DNA [24]): 100%
